Experimental data taken from ChEMBL document CHEMBL1287772, “Synthesis and structure-activity relationship of tetrahydropyrazolopyrimidine derivatives--a novel structural class of potent calcium-sensing receptor antagonists” (Bioorg Med Chem, 2010).

Tests used:
[1] = target: T1, Extracellular calcium-sensing receptor (Homo sapiens, UniProt P41180); assay: Antagonist activity at CaSR expressed in CHO cells assessed as [35S]-GTPgammaS binding by scintillation counting; format: functional, cell-based
T1 sequence (P41180 whole entry): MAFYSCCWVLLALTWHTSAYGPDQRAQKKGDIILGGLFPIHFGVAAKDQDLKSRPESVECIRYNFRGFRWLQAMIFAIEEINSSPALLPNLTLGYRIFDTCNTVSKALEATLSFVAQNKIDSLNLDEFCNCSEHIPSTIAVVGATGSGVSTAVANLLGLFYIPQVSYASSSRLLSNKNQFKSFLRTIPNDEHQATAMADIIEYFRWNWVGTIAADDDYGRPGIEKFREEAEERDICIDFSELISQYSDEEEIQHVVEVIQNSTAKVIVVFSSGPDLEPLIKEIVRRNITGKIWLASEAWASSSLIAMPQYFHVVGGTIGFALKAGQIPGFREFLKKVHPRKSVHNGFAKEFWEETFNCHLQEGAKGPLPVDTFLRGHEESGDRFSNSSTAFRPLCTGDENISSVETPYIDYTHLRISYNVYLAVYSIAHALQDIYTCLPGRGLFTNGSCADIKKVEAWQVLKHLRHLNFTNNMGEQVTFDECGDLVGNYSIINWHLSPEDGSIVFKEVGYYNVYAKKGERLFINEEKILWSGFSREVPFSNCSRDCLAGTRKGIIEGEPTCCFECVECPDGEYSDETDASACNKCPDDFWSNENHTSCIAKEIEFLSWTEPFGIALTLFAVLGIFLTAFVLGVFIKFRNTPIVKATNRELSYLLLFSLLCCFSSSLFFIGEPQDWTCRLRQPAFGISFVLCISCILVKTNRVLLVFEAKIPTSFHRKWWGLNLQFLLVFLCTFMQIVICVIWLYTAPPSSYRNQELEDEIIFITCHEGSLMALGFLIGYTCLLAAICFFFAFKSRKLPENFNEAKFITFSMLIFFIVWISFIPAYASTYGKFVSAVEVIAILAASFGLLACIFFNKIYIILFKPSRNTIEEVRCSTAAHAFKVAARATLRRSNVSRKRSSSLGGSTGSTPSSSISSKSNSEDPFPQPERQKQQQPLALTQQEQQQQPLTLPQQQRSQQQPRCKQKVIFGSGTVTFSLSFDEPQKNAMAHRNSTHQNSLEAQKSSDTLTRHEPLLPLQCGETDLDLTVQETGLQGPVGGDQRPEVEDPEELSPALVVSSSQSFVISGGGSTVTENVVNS

[2] = Cmax in Crl:CD(SD) rat at 10 mg/kg, po administered with 0.5% methylcellulose suspension; format: ADME, organism-based; parameters: dose 10 mg/kg, route oral; settings: in vivo
Procedure, shortened: (§1)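 Nonfasted male rats, 8 weeks old, n = 3, single oral dose 10 mg/kg. Blood sampled at 0.25, 0.5, 1, 2, 4, 8 and 24 h and spun to plasma. Plasma deproteinized with acetonitrile, supernatant diluted in 0.01 mol/L ammonium acetate, re-centrifuged, assayed by HPLC. Mean ± SD reported.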

[3] = AUC in Crl:CD(SD) rat at 10 mg/kg, po administered with solubilized reagent; format: ADME, organism-based; parameters: dose 10 mg/kg, route oral; settings: plasma; procedure, shortened: as §1
[4] = Tmax in Crl:CD(SD) rat at 10 mg/kg, po administered with solubilized reagent; format: ADME, organism-based; parameters: dose 10 mg/kg, route oral; settings: in vivo; procedure, shortened: as §1
[5] = Mean residence time in Crl:CD(SD) rat at 10 mg/kg, po administered with 0.5% methylcellulose suspension; format: ADME, organism-based; parameters: dose 10 mg/kg, route oral; settings: in vivo; procedure, shortened: as §1
[6] = Tmax in Crl:CD(SD) rat at 10 mg/kg, po administered with 0.5% methylcellulose suspension; format: ADME, organism-based; parameters: dose 10 mg/kg, route oral; settings: in vivo; procedure, shortened: as §1
[7] = Mean residence time in Crl:CD(SD) rat at 10 mg/kg, po administered with solubilized reagent; format: ADME, organism-based; parameters: dose 10 mg/kg, route oral; settings: in vivo; procedure, shortened: as §1
[8] = AUC in Crl:CD(SD) rat at 10 mg/kg, po administered with 0.5% methylcellulose suspension; format: ADME, organism-based; parameters: dose 10 mg/kg, route oral; settings: in vivo; procedure, shortened: as §1
[9] = Cmax in Crl:CD(SD) rat at 10 mg/kg, po administered with solubilized reagent; format: ADME, organism-based; parameters: dose 10 mg/kg, route oral; settings: in vivo; procedure, shortened: as §1

IC50 [1] [nM]	Compound	further results
40	O=C(NC12CC3CC(CC(C3)C1)C2)c1cnn2c1N[C@H](c1ccccc1)C[C@@H]2C(F)(F)F	
97	O=C(OC12CC3CC(CC(C3)C1)C2)c1cnn2c1N[C@H](c1ccccc1)C[C@@H]2C(F)(F)F	
> 10000	CN1c2c(C(=O)NC34CC5CC(CC(C5)C3)C4)cnn2[C@@H](C(F)(F)F)C[C@H]1c1ccccc1	
> 10000	O=C(Nc1cnn2c1N[C@H](c1ccccc1)C[C@@H]2C(F)(F)F)C12CC3CC(CC(C3)C1)C2	
> 10000	FC(F)(F)[C@H]1C[C@@H](c2ccccc2)Nc2c(CNC34CC5CC(CC(C5)C3)C4)cnn21	
110	O=C(NC12CC3CC(CC(C3)C1)C2)c1cnn2c1N[C@H](c1ccccc1Cl)C[C@@H]2C(F)(F)F	
320	O=C(NC12CC3CC(CC(C3)C1)C2)c1cnn2c1N[C@H](c1cccc(Cl)c1)C[C@@H]2C(F)(F)F	
> 10000	O=C(NC12CC3CC(CC(C3)C1)C2)c1cnn2c1N[C@H](c1ccc(Cl)cc1)C[C@@H]2C(F)(F)F	
> 10000	COc1ccc([C@@H]2C[C@H](C(F)(F)F)n3ncc(C(=O)NC45CC6CC(CC(C6)C4)C5)c3N2)cc1	
> 10000	CCc1ccc([C@@H]2C[C@H](C(F)(F)F)n3ncc(C(=O)NC45CC6CC(CC(C6)C4)C5)c3N2)cc1	
400	O=C(NC12CC3CC(CC(C3)C1)C2)c1cnn2c1N[C@H](c1ccco1)C[C@@H]2C(F)(F)F	
> 10000	O=C(NC12CC3CC(CC(C3)C1)C2)c1cnn2c1N[C@H](c1cccnc1)C[C@@H]2C(F)(F)F	
> 10000	CC(C)(C)[C@@H]1C[C@H](C(F)(F)F)n2ncc(C(=O)NC34CC5CC(CC(C5)C3)C4)c2N1	
700	O=C(NC12CC3CC(CC(C3)C1)C2)c1cnn2c1N[C@H](c1ccccc1)C[C@@H]2c1ccccc1	
76	C[C@H]1C[C@@H](c2ccccc2)Nc2c(C(=O)NC34CC5CC(CC(C5)C3)C4)cnn21	
> 10000	C[C@@H]1C[C@H](c2ccccc2)n2ncc(C(=O)NC34CC5CC(CC(C5)C3)C4)c2N1	
> 10000	O=C(NC12CC3CC(CC(C3)C1)C2)c1cnn2c1NCC[C@@H]2C(F)(F)F	
5300	O=C(NC12CC3CC(CC(C3)C1)C2)c1cnn2c1N[C@H](c1ccccc1)CC2	
10	CC1(C)C[C@@H](c2ccccc2)Nc2c(C(=O)NC34CC5CC(CC(C5)C3)C4)cnn21	Cmax [2]: 64 ng/mL; AUC [3]: 1270 ng·h/mL; Tmax [4]: 0.67 h; MRT [5]: 4.65 h; Tmax [6]: 1.3 h; MRT [7]: 4.48 h; AUC [8]: 591 ng·h/mL; Cmax [9]: 237 ng/mL
580	CC1(C)C=C(c2ccccc2)Nc2c(C(=O)NC34CC5CC(CC(C5)C3)C4)cnn21	
> 10000	O=C(NC12CC3CC(CC(C3)C1)C2)c1cnn2c(C(F)(F)F)cc(-c3ccccc3)nc12	
